“Also recorded” adds a separate entry of the source. One block for each compound: values may come before it.
How the values were obtained:
[1] = tested on: CDK4/cyclin D1; assay: in vitro kinase assays for CDK4/cyclin D1 activity; type: biochemical; conditions: in vitro kinase assay CDK4/cyclin D1
[2] = tested on: CDK9; assay: in vitro kinase assay; type: biochemical; conditions: in vitro kinase assays
[3] = tested on: TNK1; assay: in vitro kinase assay; type: biochemical; conditions: in vitro kinase assays
[4] = tested on: CDK4; conditions: cited from earlier work; for IC50: read-out: IC50 for CDK4 inhibition
[5] = tested on: GAK; assay: dose-dependent binding competition with soluble drug; conditions: Fig. S3C
[6] = tested on: AURKA; assay: in vitro kinase assay; type: biochemical; conditions: in vitro kinase assays
[7] = tested on: H157 cells; assay: Rb Ser780 phosphorylation immunoblot; type: cell-based; conditions: 1 µM and 5 µM, 4 and 24 hours
[8] = tested on: LUSQ cell lines (H157, H2170, H520, H596); assay: cell viability; type: cell-based; conditions: for sensitivity regarding viability: H157 and H520 cells, Fig. S4
Outline: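 Four LUSQ lines (H157, H2170, H520, H596) were exposed to the test compound for 72 hours and cell viability was measured. IC50 values for inhibition of viability were derived per line.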

[9] = tested on: PIK3R4; assay: dose-dependent binding competition with soluble drug; conditions: Fig. S3C
[10] = molecular target: PIK3C3 (Homo sapiens, UniProt Q8NEB9); assay: in vitro kinase assay; type: biochemical
[11] = tested on: PIK3CD; assay: in vitro kinase assay; type: biochemical; conditions: in vitro kinase assays
[12] = tested on: H157 and H520 cells; assay: LC3 Western blots; type: cell-based; conditions: 48 hours
[13] = tested on: autophagic vesicles; assay: quantitative analysis of autophagic vesicles by Cyto-ID; type: cell-based; conditions: 3 hour treatment
[14] = tested on: H157 and H520 cells; assay: pSer473 AKT and pGSK3 Western blots; type: cell-based; conditions: 4 hours
[15] = tested on: CSNK2α2; assay: in vitro kinase assay; type: biochemical; conditions: in vitro kinase assays

Chain of PIK3C3 (Q8NEB9 whole entry): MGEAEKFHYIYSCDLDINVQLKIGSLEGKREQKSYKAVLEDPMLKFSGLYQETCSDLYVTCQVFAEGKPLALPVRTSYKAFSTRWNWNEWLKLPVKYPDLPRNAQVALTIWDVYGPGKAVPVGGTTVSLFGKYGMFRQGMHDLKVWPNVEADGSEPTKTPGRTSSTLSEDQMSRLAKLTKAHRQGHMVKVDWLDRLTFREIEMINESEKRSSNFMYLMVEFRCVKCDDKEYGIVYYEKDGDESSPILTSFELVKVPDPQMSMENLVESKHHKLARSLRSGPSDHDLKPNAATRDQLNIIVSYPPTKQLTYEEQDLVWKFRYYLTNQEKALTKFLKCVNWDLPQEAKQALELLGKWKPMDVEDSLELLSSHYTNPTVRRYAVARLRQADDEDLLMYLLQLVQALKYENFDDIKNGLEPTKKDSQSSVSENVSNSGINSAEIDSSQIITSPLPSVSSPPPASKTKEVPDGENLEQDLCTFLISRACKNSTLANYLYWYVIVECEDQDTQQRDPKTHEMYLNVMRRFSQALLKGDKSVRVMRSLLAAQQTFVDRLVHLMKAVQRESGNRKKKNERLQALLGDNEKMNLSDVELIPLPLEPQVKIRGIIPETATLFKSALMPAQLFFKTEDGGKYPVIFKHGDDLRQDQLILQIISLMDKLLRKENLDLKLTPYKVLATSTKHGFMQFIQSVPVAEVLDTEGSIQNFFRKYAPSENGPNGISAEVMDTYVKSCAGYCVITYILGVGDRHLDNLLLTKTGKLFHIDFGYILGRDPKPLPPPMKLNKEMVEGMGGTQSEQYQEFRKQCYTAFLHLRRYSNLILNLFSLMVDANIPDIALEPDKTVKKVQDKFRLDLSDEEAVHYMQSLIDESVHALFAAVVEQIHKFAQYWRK

CDK4 activity of coupleable analogues [1]: conservation of their CDK4 activity
Compound: CN(C)C(=O)c1cc2cnc(Nc3ccc(N4CCN(CCCN)CC4)cn3)nc2n1C1CCCC1 [c-ribociclib]

validation as target, CDK9 [2]: potent
validation as target, TNK1 [3]: potent
interaction with GAK [5]: potent interactions
inhibition of AURKA [6]: weakly inhibited
Compound: CN(C)C(=O)c1cc2cnc(Nc3ccc(N4CCNCC4)cn3)nc2n1C1CCCC1 [ribociclib]
inhibition of Rb phosphorylation at S780 [7]: effectively inhibited

Compound: Nc1cc(C(F)(F)F)c(-c2cc(N3CCOCC3)nc(N3CCOCC3)n2)cn1 [BKM120]
sensitivity regarding viability [8]: relative insensitivity

Compound: CCN1CCN(Cc2ccc(Nc3ncc(F)c(-c4cc(F)c5nc(C)n(C(C)C)c5c4)n3)nc2)CC1 [Abemaciclib, abemaciclib]
fold more potent for CDK4 than palbociclib and ribociclib [4]: about 5 fold
effects on viability compared with palbociclib and ribociclib ([8]; LUSQ cell lines, Fig. S1): stronger effects

Compound: CC[C@H](Nc1ncnc2[nH]cnc12)c1nc2cccc(F)c2c(=O)n1-c1ccccc1 [CAL-101]
sensitivity regarding viability [8]: relative insensitivity

validation as target, CDK9 [2]: new palbociclib targets
interaction with PIK3R4 [9]: potent interactions
IC50 [10]: 14.8 µM
validation as target, CSNK2α2 [15]: new palbociclib targets
Compound: CC(=O)c1c(C)c2cnc(Nc3ccc(N4CCNCC4)cn3)nc2n(C2CCCC2)c1=O [palbociclib]
validation as target, PIK3CD [11]: relatively weak; also recorded: new palbociclib targets
lipidation of LC3 (LC3-II) [12]: increased
number of autophagic vesicles [13]: increased
inhibition of Rb phosphorylation at S780 [7]: effectively inhibited
inhibition of phosphorylation of AKT S473 and its downstream target GSK3β [14]: dose-dependently inhibits
cellular activity compared with ribociclib ([8]; LUSQ cell lines, 72 hours): somewhat more active
